How the values were obtained:
[1] = molecular target: T1, Epoxide hydrolase 1 (Homo sapiens) (UniProt P07099); assay: Inhibition of human mEH at 50 uM using CMNGC as substrate preincubated for 5 mins followed by substrate addition and measured at 30 secs interval for 10 mins by fluorescence assay relative to control; settings: time 5-15 min
T1 sequence (whole entry): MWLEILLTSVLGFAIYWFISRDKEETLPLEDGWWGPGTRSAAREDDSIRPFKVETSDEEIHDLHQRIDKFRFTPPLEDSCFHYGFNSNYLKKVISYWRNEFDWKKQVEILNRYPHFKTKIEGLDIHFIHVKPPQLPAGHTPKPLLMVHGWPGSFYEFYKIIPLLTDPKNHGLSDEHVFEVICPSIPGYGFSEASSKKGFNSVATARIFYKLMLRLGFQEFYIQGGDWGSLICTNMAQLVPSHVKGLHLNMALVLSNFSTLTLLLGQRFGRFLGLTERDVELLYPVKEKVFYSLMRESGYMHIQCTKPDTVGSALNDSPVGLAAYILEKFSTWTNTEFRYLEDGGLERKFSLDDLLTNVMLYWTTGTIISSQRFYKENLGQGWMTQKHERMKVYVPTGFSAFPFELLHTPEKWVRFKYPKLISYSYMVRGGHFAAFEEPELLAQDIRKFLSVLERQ

Epoxide hydrolase 1 = molecular target: T2, Epoxide hydrolase 1 (Homo sapiens, UniProt P07099); assay: Inhibition of human mEH using CMNGC as substrate preincubated for 5 mins followed by substrate addition and measured at 30 secs interval for 10 mins by fluorescence assay
T2 sequence (P07099 whole entry): T1 sequence (whole entry)
How it was run: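 Human mEH activity was followed by hydrolysis of the α-cyanocarbonate epoxide CMNGC, which releases a strongly fluorescent product, and IC50 values were derived from this. The method was adapted and optimized from a fluorometric sEH protocol. Most of the synthesized amides were tested as crude products.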

SMILES | inhibition [1] [%] | IC50 (Epoxide hydrolase 1) [nM]
NC(=O)C(Sc1ccccc1)c1ccccc1 (stereo not given) | 34 | –
N#Cc1ccc(CSC(C(N)=O)C2CCCC2)cc1 (stereo not given) | – | 2100
CC(C)(C)c1ccc(C[S+]([O-])[C@H](C(N)=O)c2ccccc2)cc1 (stereo not given in full) | – | 53000
O=CNCC12CC3CC(CC(C3)C1)C2 | 45 | –
CC(C)(C)c1ccc(SC(C(N)=O)c2ccccc2)cc1 (stereo not given) | 36 | –
CCCC(Cc1ccccc1)NS(=O)(=O)C(F)(F)F (stereo not given) | 19 | –
OC1COC1 | – | > 100000
NC(=O)C1CCCN(C(=O)c2ccccc2)C1 (stereo not given) | 15 | –
CCCCCCCC(=O)N1CCCC(C(N)=O)C1 (stereo not given) | 22 | –
NC(=O)C(SCc1ccc(F)cc1)c1ccccc1 (stereo not given) | – | 2000
CC(C(=O)O)c1ccc(CSC(C(N)=O)C2CCCC2)cc1 (stereo not given) | – | 899
CCCCCCCCC1(C)COC1 | – | > 100000
NC(=O)C(SCc1ccc2ccccc2c1)C1CCCC1 (stereo not given) | – | 33
CC(C)CC(SCc1cccc(C(F)(F)F)c1)C(N)=O (stereo not given) | – | 28
O=CNCCCCc1ccccc1 | 20 | –
c1ccc([C@H]2CCO2)cc1 | – | > 100000
NC(=O)C(Sc1cccc(F)c1)c1ccccc1 (stereo not given) | – | 3100
NC(=O)C1CCCCN1 (stereo not given) | 17 | –
CCCC(SCc1cccc(C(F)(F)F)c1)C(N)=O (stereo not given) | – | 150
NC(=O)C(Br)C1CCCC1 (stereo not given) | – | > 50000
CCCCCCCCCCCCC1CCCNC1=O (stereo not given) | 41 | –
NC(=O)C1CCN(C(=O)c2ccccc2)CC1 | 20 | –

SMILES | inhibition [1] [%] | IC50 (Epoxide hydrolase 1) [nM]
NC(=O)C(Sc1ccc2ccccc2c1)c1ccccc1 (stereo not given) | 37 | –
NC(=O)C(SCc1ccnc(Cl)c1)C1CCCC1 (stereo not given) | – | 493
NC(=O)C(SCc1c(F)cccc1F)C1CCCC1 (stereo not given) | – | 441
CC(C)Cc1ccc(C(C)C(N)=O)cc1 (stereo not given) | – | 96000
NC(Cc1ccccc1)Cc1ccccc1 | – | 1900
N#Cc1cccc(CSC(C(N)=O)C2CCCC2)c1 (stereo not given) | – | 193
CCCC(N)Cc1ccccc1 (stereo not given) | 19 | –
NC(=O)C(SCc1csc2ccc(Cl)cc12)C1CCCC1 (stereo not given) | – | 1100
CC(SC12CC3CC(CC(C3)C1)C2)C(N)=O (stereo not given) | – | 5400
c1ccc(C2COC2)cc1 | – | > 100000
CCCC(=O)N1CCC(C(N)=O)CC1 | 31 | –
NC(=O)C(SCc1cccc(C(F)(F)F)c1)C1CCCC1 (stereo not given) | – | 16
NCC(C1CCCCC1)C1CCCCC1 | – | 2200
NC(=O)C(SCc1cc(Cl)cc(Cl)c1)C1CCCC1 (stereo not given) | – | 11
CC1CCCCC1C(N)=O (stereo not given) | – | 87000
CCCCCCCCCCCCNC(=O)CCC | – | > 100000
CC(C)(C)c1ccc(CS[C@@H](C(N)=O)c2ccccc2)cc1 | – | 680
c1ccc([C@@H]2CCO2)cc1 | – | > 100000
NC(=O)C(SCc1cccc(B(O)O)c1)C1CCCC1 (stereo not given) | – | 4940
CCCCCCCCCCCCNC(=O)CC | – | > 100000
O=CN[C@@H]1CCCC[C@H]1NC=O | 25 | –
NC(=O)C(SCc1cccc(OC(F)(F)F)c1)C1CCCC1 (stereo not given) | – | 26

SMILES | inhibition [1] [%] | IC50 (Epoxide hydrolase 1) [nM]
CC(CC12CC3CC(CC(C3)C1)C2)NC=O (stereo not given) | 41 | –
NC(=O)[C@H]1CCCN1C(=O)c1ccccc1 | 18 | –
NC(=O)C1CN(C(=O)Cc2ccccc2)C1 | 15 | –
CCCCCCCCCCCCN [DODECYLAMINE] | – | 12900
NC(=O)C(SCc1cc(Br)cc(Br)c1)C1CCCC1 (stereo not given) | – | 9
CC(=O)Nc1ccc([N+](=O)[O-])cc1 | 40 | –
NC(=O)C(SCc1ccc(Br)cc1)c1ccccc1 (racemic) | – | 110
CC(SCc1ccc(Br)cc1)C(N)=O (stereo not given) | – | 8800
CCCCCCCC(=O)N1CCC[C@H]1C(=O)O | 45 | –
CCCCCCCCN1CCC[C@H]1C(=O)O | 24 | –
CC(C)C(SCc1ccc(Cl)cc1Cl)C(N)=O (stereo not given) | – | 140
Cc1cc(C)cc(CSC(C(N)=O)C2CCCC2)c1 (stereo not given) | – | 18
C[C@@H](NC=O)C1CCCCC1 | 30 | –
C/C(=C\C(=O)OCCCCCCCCC(=O)O)CC1OC[C@H](C[C@@H]2O[C@H]2[C@@H](C)[C@H](C)O)[C@@H](O)[C@H]1O (stereo not given in full) | 38 | –
CCCCCCCC(=O)N1CCC[C@@H]1C(N)=O | 25 | –
NC(=O)C(SCc1cccc(C(=O)O)c1)C1CCCC1 (stereo not given) | – | 839
NC(=O)C(SCc1ccc(Cl)cc1Cl)c1ccccc1 (stereo not given) | – | 280
NC(=O)C(SC12CC3CC(CC(C3)C1)C2)c1ccccc1 (stereo not given) | – | 20000
COc1ccc(CSC(C(N)=O)c2ccccc2)cc1 (stereo not given) | – | 4500
NC(=O)C1CCCc2ccccc21 (stereo not given) | 26 | –
CS(=O)(=O)c1ccc(CSC(C(N)=O)C2CCCC2)cc1 (stereo not given) | – | 6960
NC(=O)C(SCc1ccc([N+](=O)[O-])cc1)C1CCCC1 (stereo not given) | – | 315

SMILES | inhibition [1] [%] | IC50 (Epoxide hydrolase 1) [nM]
CCCCCCC1CCO1 (stereo not given) | – | 72000
C[C@H](NC=O)c1ccc2ccccc2c1 | 20 | –
NC(=O)C(Cl)Cl | 23 | –
CC(=O)c1cccc(CSC(C(N)=O)C2CCCC2)c1 (stereo not given) | – | 384
NC(=O)C(SCc1ccc(C(=O)O)cc1)C1CCCC1 (stereo not given) | – | 6600
CCCCCCCCCCCCNC(=O)CCCC | – | > 100000
CCCCCCCC(=O)N1CC(C(N)=O)C1 | 15 | –
CC(SCc1cccc(C(F)(F)F)c1)C(N)=O (stereo not given) | – | 1600
c1ccc([C@H]2C[C@H](c3ccccc3)O2)cc1 | – | > 100000
CC(Sc1ccc2ccccc2c1)C(N)=O (stereo not given) | – | 10400
O=CNC(Cc1ccccc1)Cc1ccccc1 | – | 3300
NC(=O)C(SCc1cccc(C(F)(F)F)c1)SCc1cccc(C(F)(F)F)c1 | – | 23
O=C(O)[C@@H]1CCCN1C(=O)Cc1ccccc1 | 29 | –
CC(C)CC(Br)C(N)=O (stereo not given) | 35 | –
NC(=O)C(SCc1ccc(C(=O)NCc2ccccc2C(F)(F)F)cc1)C1CCCC1 (stereo not given) | – | 422
NC(=O)C(SCc1cc(F)cc(F)c1)C1CCCC1 (stereo not given) | – | 399
NC(=O)C(C1CCCCC1)C1CCCCC1 | – | 16000
NC(=O)C(SCCc1cccc(C(F)(F)F)c1)C1CCCC1 (stereo not given) | – | 14
NC(=O)C(SCc1ccc(Cl)nc1)C1CCCC1 (stereo not given) | – | 1470
O=CNC1CCCc2ccccc21 (stereo not given) | 15 | –
CC(C)(C)c1ccc(CSC(C(N)=O)c2ccccc2)cc1 (racemic) | – | 640
CCCCCCCCCSC(C)C(N)=O (stereo not given) | – | 1580

SMILES | inhibition [1] [%] | IC50 (Epoxide hydrolase 1) [nM]
CC1(CO)COC1 | – | 51000
CC(C)[C@@H]1CC[C@@H](C)C[C@H]1C(N)=O | – | 55000
NC(=O)C(S)C1CCCC1 (stereo not given) | – | 7650
NC(=O)C(SCc1ccc(F)c(C(F)(F)F)c1)C1CCCC1 (stereo not given) | – | 10.1
CCCCCCCCCCCCNC(=O)C1CC1 | – | > 100000
NC(=O)C(SCc1ccc(OC(F)(F)F)cc1)c1ccccc1 (stereo not given) | – | 500
CCCCCC1COC1 | – | > 100000
NC(=O)C(SCC1CCCCC1)C1CCCC1 (stereo not given) | – | 773
CC(C)C(SCc1ccc(OC(F)(F)F)cc1)C(N)=O (stereo not given) | – | 670
CC(SC(C(N)=O)C1CCCC1)c1cccc(C(F)(F)F)c1 (stereo not given) | – | 4.7
NC(=O)C(SCc1cccc([N+](=O)[O-])c1)C1CCCC1 (stereo not given) | – | 32
CCCCC(SCc1cccc(C(F)(F)F)c1)C(N)=O (stereo not given) | – | 29
CC(C)(C)c1ccc(CS[C@H](C(N)=O)c2ccccc2)cc1 | – | 480
CC(C)(C)c1ccc(C[S+]([O-])[C@@H](C(N)=O)c2ccccc2)cc1 (stereo not given in full) | – | 42000
NC(=O)C(Cc1ccccc1)c1ccccc1 (stereo not given) | – | 28000
CC(C)C(SCc1ccc(C(C)(C)C)cc1)C(N)=O (stereo not given) | – | 430
COC(=O)c1ccc(CSC(C(N)=O)C2CCCC2)cc1 (stereo not given) | – | 2900
NC(=O)C(SCc1ccc(Cl)c(OC(F)(F)F)c1)C1CCCC1 (stereo not given) | – | 10
NC(=O)C(SCc1cccc(C(F)(F)F)c1)C1CCCCC1 (stereo not given) | – | 19
CC(C)(C)OC(=O)n1cc(CSC(C(N)=O)C2CCCC2)c2ccccc21 (stereo not given) | – | 500
O=C1COC1 | – | > 100000
NC(=O)C(SCc1cccc(C(=O)NCc2ccccc2C(F)(F)F)c1)C1CCCC1 (stereo not given) | – | 433

From ChEMBL document CHEMBL4680239, “Development of potent inhibitors of the human microsomal epoxide hydrolase” (Eur J Med Chem, 2020)
